Data as given in ChEMBL document CHEMBL5724801, “EUbOPEN Chemogenomics Library - Multiplex” (2024).
Several values for one entry are separate records, joined by “and”; a condition that tells them apart may be missing. Identical values can stand only once.

Tested on: U2OS
Assay: Multiplex assay against U2OS
Assay type: toxicity, cell-based
Details: human
In short: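 Cells stained live at seeding with Hoechst33342, BioTracker Green Microtubule Cytoskeleton Dye, MitoTracker Red and Annexin V Alexa Fluor 680 were imaged on a CQ1 microscope at 37°C and 5% CO2 after compound addition. Their classification by CellPathfinder machine-learning gating ran from Hoechst high-intensity objects versus normal cells, to healthy, pyknosed or fragmented nuclei among normal cells, to mitotic or apoptotic among pyknosed cells. Tubulin, mitochondrial-mass and membrane-permeability phenotypes are per cents of healthy-nucleus cells.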

[1] = 12 h, 1 µM, compound concentration 1 uM
[2] = 12 h, 10 µM, compound concentration 10 uM
[3] = 24 h, 1 µM, compound concentration 1 uM
[4] = 24 h, 10 µM, compound concentration 10 uM
[5] = 48 h, 1 µM, compound concentration 1 uM
[6] = 48 h, 10 µM, compound concentration 10 uM

## Cc1noc(-c2ccc(-c3ccc(CC(=O)O)cc3)cc2)c1NC(=O)O[C@H](C)c1ccccc1Cl
[1]
  Population Apoptotic (%): 95% and 85%
  Population Fragmented Nuclei (%): 21% and 19%
  Population Healthy Nuclei (%): 69% and 74%
  Population Hoechst High Intensity Objects (%): 4% and 0%
  Population Membrane Permeable-Phenotype (%): 7% and 2%
  Population Mitochondria Different-Phenotype (%): 5% and 2%
  Population Mitotic Cells (%): 5% and 14%
  Population Normal (%): 95% and 99%
  Population Pyknosed Nuclei (%): 9% and 7%
  Population Tubulin-Different-Phenotype (%): 4%
  Total Cell Count: 231 and 101
[2]
  Population Apoptotic (%): 78% and 71%
  Population Fragmented Nuclei (%): 29% and 11%
  Population Healthy Nuclei (%): 61% and 83%
  Population Hoechst High Intensity Objects (%): 2%
  Population Membrane Permeable-Phenotype (%): 11% and 6%
  Population Mitochondria Different-Phenotype (%): 4% and 2%
  Population Mitotic Cells (%): 21% and 28%
  Population Normal (%): 97%
  Population Pyknosed Nuclei (%): 9% and 5%
  Population Tubulin-Different-Phenotype (%): 6%
  Total Cell Count: 242 and 138
[3]
  Population Apoptotic (%): 96% and 77%
  Population Fragmented Nuclei (%): 19% and 15%
  Population Healthy Nuclei (%): 70% and 77%
  Population Hoechst High Intensity Objects (%): 2% and 0%
  Population Membrane Permeable-Phenotype (%): 5% and 4%
  Population Mitochondria Different-Phenotype (%): 4% and 3%
  Population Normal (%): 97% and 99%
  Population Pyknosed Nuclei (%): 9% and 7%
  Population Tubulin-Different-Phenotype (%): 3% and 6%
  Total Cell Count: 277 and 125
[4]
  Population Apoptotic (%): 92% and 90%
  Population Fragmented Nuclei (%): 24% and 12%
  Population Healthy Nuclei (%): 65% and 80%
  Population Hoechst High Intensity Objects (%): 1% and 2%
  Population Membrane Permeable-Phenotype (%): 11% and 7%
  Population Mitochondria Different-Phenotype (%): 2%
  Population Mitotic Cells (%): 7% and 9%
  Population Normal (%): 98% and 97%
  Population Pyknosed Nuclei (%): 10% and 7%
  Population Tubulin-Different-Phenotype (%): 5% and 4%
  Total Cell Count: 260 and 154
[5]
  Population Apoptotic (%): 97% and 86%
  Population Fragmented Nuclei (%): 15% and 18%
  Population Healthy Nuclei (%): 75% and 72%
  Population Hoechst High Intensity Objects (%): 1% and 0%
  Population Membrane Permeable-Phenotype (%): 6%
  Population Mitochondria Different-Phenotype (%): 3% and 4%
  Population Normal (%): 98% and 100%
  Population Pyknosed Nuclei (%): 9% and 8%
  Population Tubulin-Different-Phenotype (%): 3% and 4%
  Total Cell Count: 408 and 170
[6]
  Population Apoptotic (%): 92% and 85%
  Population Fragmented Nuclei (%): 19% and 9%
  Population Healthy Nuclei (%): 72% and 78%
  Population Hoechst High Intensity Objects (%): 3% and 4%
  Population Membrane Permeable-Phenotype (%): 7% and 6%
  Population Mitochondria Different-Phenotype (%): 3% and 2%
  Population Mitotic Cells (%): 7% and 14%
  Population Normal (%): 96% and 95%
  Population Pyknosed Nuclei (%): 8% and 11%
  Population Tubulin-Different-Phenotype (%): 5% and 4%
  Total Cell Count: 344 and 241

## O=C1NCc2ccc3c(-c4cccc(Cl)c4)c[nH]c3c21
[1]
  Population Apoptotic (%): 16.88% and 44.83%
  Population Fragmented Nuclei (%): 2.23% and 1.96%
  Population Healthy Nuclei (%): 76.32% and 79.08%
  Population Hoechst High Intensity Objects (%): 0%
  Population Membrane Permeable-Phenotype (%): 1.46% and 3.31%
  Population Mitochondria Different-Phenotype (%): 0% and 8.26%
  Population Mitotic Cells (%): 83.12% and 55.17%
  Population Normal (%): 100%
  Population Pyknosed Nuclei (%): 21.45% and 18.95%
  Population Tubulin-Different-Phenotype (%): 1.46% and 2.48%
  Total Cell Count: 359 and 153
[2]
  Population Apoptotic (%): 31.03% and 23.81%
  Population Fragmented Nuclei (%): 0.99% and 2.27%
  Population Healthy Nuclei (%): 79.87% and 81.82%
  Population Hoechst High Intensity Objects (%): 0%
  Population Membrane Permeable-Phenotype (%): 2.89% and 3.7%
  Population Mitochondria Different-Phenotype (%): 0% and 15.74%
  Population Mitotic Cells (%): 68.97% and 76.19%
  Population Normal (%): 100%
  Population Pyknosed Nuclei (%): 19.14% and 15.91%
  Population Tubulin-Different-Phenotype (%): 2.07% and 0.93%
  Total Cell Count: 303 and 132
[3]
  Population Apoptotic (%): 34.38% and 19.64%
  Population Fragmented Nuclei (%): 3.92% and 1.72%
  Population Healthy Nuclei (%): 66.59% and 66.09%
  Population Hoechst High Intensity Objects (%): 0% and 0.57%
  Population Membrane Permeable-Phenotype (%): 0.69% and 3.48%
  Population Mitochondria Different-Phenotype (%): 0% and 8.7%
  Population Mitotic Cells (%): 65.62% and 80.36%
  Population Normal (%): 100% and 99.43%
  Population Pyknosed Nuclei (%): 29.49% and 32.18%
  Population Tubulin-Different-Phenotype (%): 1.73% and 2.61%
  Total Cell Count: 434 and 175
[4]
  Population Apoptotic (%): 50% and 28.3%
  Population Fragmented Nuclei (%): 4.05% and 5.47%
  Population Healthy Nuclei (%): 49.22% and 53.12%
  Population Hoechst High Intensity Objects (%): 0.62% and 0%
  Population Membrane Permeable-Phenotype (%): 0.63% and 8.82%
  Population Mitochondria Different-Phenotype (%): 0% and 8.82%
  Population Mitotic Cells (%): 50% and 71.7%
  Population Normal (%): 99.38% and 100%
  Population Pyknosed Nuclei (%): 46.73% and 41.41%
  Population Tubulin-Different-Phenotype (%): 1.27% and 1.47%
  Total Cell Count: 323 and 128
[5]
  Population Apoptotic (%): 63.69% and 70.59%
  Population Fragmented Nuclei (%): 9.74% and 8.94%
  Population Healthy Nuclei (%): 47.18% and 43.58%
  Population Hoechst High Intensity Objects (%): 0%
  Population Membrane Permeable-Phenotype (%): 1.63% and 6.41%
  Population Mitotic Cells (%): 36.31% and 29.41%
  Population Normal (%): 100%
  Population Pyknosed Nuclei (%): 43.08% and 47.49%
  Population Tubulin-Different-Phenotype (%): 6.52% and 2.56%
  Total Cell Count: 390 and 179
[6]
  Population Apoptotic (%): 70.56% and 84.62%
  Population Fragmented Nuclei (%): 6.99% and 3.12%
  Population Healthy Nuclei (%): 38.3% and 46.09%
  Population Hoechst High Intensity Objects (%): 0%
  Population Membrane Permeable-Phenotype (%): 2.38% and 6.78%
  Population Mitotic Cells (%): 29.44% and 15.38%
  Population Normal (%): 100%
  Population Pyknosed Nuclei (%): 54.71% and 50.78%
  Population Tubulin-Different-Phenotype (%): 10.32% and 5.08%
  Total Cell Count: 329 and 128

## CCCCCCNC(=O)Nc1ccc(S(=O)(=O)Nc2ccc(CCNC[C@H](O)COc3ccc(O)cc3)cc2)cc1 [L-755507]
[1]
  Population Apoptotic (%): 86% and 100%
  Population Fragmented Nuclei (%): 22% and 18%
  Population Healthy Nuclei (%): 67% and 75%
  Population Hoechst High Intensity Objects (%): 4% and 0%
  Population Membrane Permeable-Phenotype (%): 4% and 10%
  Population Mitochondria Different-Phenotype (%): 4% and 1%
  Population Mitotic Cells (%): 13% and 0%
  Population Normal (%): 95% and 99%
  Population Pyknosed Nuclei (%): 9% and 5%
  Population Tubulin-Different-Phenotype (%): 4% and 5%
  Total Cell Count: 231 and 120
[2]
  Population Apoptotic (%): 60% and 72%
  Population Fragmented Nuclei (%): 31% and 19%
  Population Healthy Nuclei (%): 59% and 72%
  Population Hoechst High Intensity Objects (%): 3% and 2%
  Population Membrane Permeable-Phenotype (%): 13% and 19%
  Population Mitochondria Different-Phenotype (%): 11% and 15%
  Population Mitotic Cells (%): 40% and 27%
  Population Normal (%): 96% and 97%
  Population Pyknosed Nuclei (%): 9% and 8%
  Population Tubulin-Different-Phenotype (%): 10% and 15%
  Total Cell Count: 282 and 140
[3]
  Population Apoptotic (%): 83% and 92%
  Population Fragmented Nuclei (%): 22% and 23%
  Population Healthy Nuclei (%): 66% and 67%
  Population Hoechst High Intensity Objects (%): 4% and 2%
  Population Membrane Permeable-Phenotype (%): 5% and 11%
  Population Mitochondria Different-Phenotype (%): 5% and 1%
  Population Mitotic Cells (%): 16% and 7%
  Population Normal (%): 95% and 97%
  Population Pyknosed Nuclei (%): 11% and 9%
  Population Tubulin-Different-Phenotype (%): 3% and 5%
  Total Cell Count: 285 and 143
[4]
  Population Apoptotic (%): 85% and 88%
  Population Fragmented Nuclei (%): 25% and 14%
  Population Healthy Nuclei (%): 65% and 79%
  Population Hoechst High Intensity Objects (%): 2%
  Population Membrane Permeable-Phenotype (%): 7% and 9%
  Population Mitochondria Different-Phenotype (%): 4% and 5%
  Population Mitotic Cells (%): 14% and 11%
  Population Normal (%): 97%
  Population Pyknosed Nuclei (%): 9% and 6%
  Population Tubulin-Different-Phenotype (%): 3% and 6%
  Total Cell Count: 307 and 149
[5]
  Population Apoptotic (%): 78% and 91%
  Population Fragmented Nuclei (%): 14% and 26%
  Population Healthy Nuclei (%): 74% and 61%
  Population Hoechst High Intensity Objects (%): 1% and 4%
  Population Membrane Permeable-Phenotype (%): 6% and 12%
  Population Mitochondria Different-Phenotype (%): 3% and 5%
  Population Mitotic Cells (%): 21% and 8%
  Population Normal (%): 98% and 95%
  Population Pyknosed Nuclei (%): 11% and 12%
  Population Tubulin-Different-Phenotype (%): 3% and 6%
  Total Cell Count: 422 and 188
[6]
  Population Apoptotic (%): 80% and 94%
  Population Fragmented Nuclei (%): 19% and 13%
  Population Healthy Nuclei (%): 70% and 78%
  Population Hoechst High Intensity Objects (%): 2% and 1%
  Population Membrane Permeable-Phenotype (%): 7%
  Population Mitochondria Different-Phenotype (%): 2% and 3%
  Population Normal (%): 97% and 98%
  Population Pyknosed Nuclei (%): 9% and 7%
  Population Tubulin-Different-Phenotype (%): 4% and 6%
  Total Cell Count: 419 and 242
